Test results from ChEMBL document CHEMBL4177542, “A New Combination of a Pleuromutilin Derivative and Doxycycline for Treatment of Multidrug-Resistant Acinetobacter baumannii” (J Med Chem, 2017).
Converted amounts (≈) assume the structure as drawn.

What was measured:
Acinetobacter baumannii [1] = test: Bactericidal activity against multidrug-resistant Acinetobacter baumannii ATCC BAA 18002 after 48 hrs by resazurin dye based broth microdilution method; format: functional; conditions: for MBC: read-out: MBC99.9
In short: (§1)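 Broth microdilution in tryptic soy broth. Mid-log cultures (OD600 0.5) treated with serial dilutions from a DMSO stock (1 mg per 100 μL) for 48 h at 37 °C. Resazurin (stock 0.02%) then added for 1 h at 37 °C. MIC is the lowest concentration staying blue; MBC is blue retained over 4 h (99.9% kill), with CFU plating when needed.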

Acinetobacter baumannii [2] = test: Growth inhibition of multidrug-resistant Acinetobacter baumannii ATCC BAA 18002 after 48 hrs by resazurin dye based broth microdilution method; format: functional; in short: as §1
Acinetobacter baumannii [3] = test: Growth inhibition of Acinetobacter baumannii ATCC 19606 after 48 hrs by resazurin dye based microdilution method; format: functional
In short: (§2)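 A. baumannii ATCC 19606 grown in tryptic soy broth, 37 °C with shaking, to mid-log (OD 0.5). Cultures treated with serial dilutions of inhibitor (DMSO stock 1 mg/100 μL), 48 h at 37 °C. Resazurin then added, 1 h at 37 °C with shaking. MIC is the lowest concentration staying blue; MBC is blue retained over 4 h, with CFU plating if needed (99.9% kill).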

Acinetobacter baumannii [4] = test: Bactericidal activity against Acinetobacter baumannii ATCC 19606 after 48 hrs by resazurin dye based microdilution method; format: functional; conditions: for MBC: ATCC 19606 = CIP 70.34 = JCM 6841, 48 h, read-out: MBC99.9; in short: as §2
Vero = test: Cytotoxicity against African green monkey Vero cells after 72 hrs by MTT assay; format: cell-based, Chlorocebus sabaeus
In short: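 Vero (ATCC CCL-81) cells in Eagle's MEM with 10% FBS and penicillin-streptomycin, in 96-well plates. Serial dilutions from 0.78 to 200 μg/mL. Tunicamycin, colistin or tobramycin as controls on each plate. Viability by MTT, giving IC50.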

Acinetobacter baumannii [5] = test: Antibacterial activity against Acinetobacter baumannii ATCC 19606 infected in C57BL/6 mouse assessed as survival rate at 6 mg/kg, ip administered as single dose measured for 5 days (reference value: <20%); format: functional; conditions: ATCC 19606 = CIP 70.34 = JCM 6841, ip, 120 h
In short: (§3)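 C57BL/6 mice (n = 5 per group; 4 untreated controls) infected intraperitoneally with A. baumannii ATCC19606 grown at 37 °C and collected by centrifugation, at a dose giving 75% death. Single intraperitoneal dose (2 to 60 mg/kg) given 1 h after infection. Mice monitored for 5 days, with death as the end point; survival rate recorded.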

Klebsiella pneumoniae [6] = test: Growth inhibition of Klebsiella pneumoniae ATCC 8047 after 48 hrs by resazurin dye based microdilution method; format: functional; conditions: ATCC 8047, 48 h; in short: as §1
Staphylococcus aureus [7] = test: Growth inhibition of Staphylococcus aureus ATCC 25923 after 48 hrs by resazurin dye based microdilution method; format: functional; conditions: ATCC 25923, 48 h; in short: as §1
Staphylococcus aureus [8] = test: Bactericidal activity against Staphylococcus aureus ATCC 25923 after 48 hrs by resazurin dye based microdilution method; format: functional; conditions: ATCC 25923, 48 h, read-out: MBC99.9; in short: as §1
Pseudomonas aeruginosa [9] = test: Bactericidal activity against Pseudomonas aeruginosa ATCC 27853 after 48 hrs by resazurin dye based microdilution method; format: functional; conditions: ATCC 27853, 48 h, read-out: MBC99.9; in short: as §1
Pseudomonas aeruginosa [10] = test: Growth inhibition of Pseudomonas aeruginosa ATCC 27853 after 48 hrs by resazurin dye based microdilution method; format: functional; conditions: ATCC 27853, 48 h; in short: as §1
Escherichia coli [11] = test: Bactericidal activity against Escherichia coli ATCC 10798 after 48 hrs by resazurin dye based microdilution method; format: functional; conditions: ATCC 10798, 48 h, read-out: MBC99.9; in short: as §1
Klebsiella pneumoniae [12] = test: Bactericidal activity against Klebsiella pneumoniae ATCC 8047 after 48 hrs by resazurin dye based microdilution method; format: functional; conditions: ATCC 8047, 48 h, read-out: MBC99.9; in short: as §1
Escherichia coli [13] = test: Growth inhibition of Escherichia coli ATCC 10798 after 48 hrs by resazurin dye based microdilution method; format: functional; conditions: ATCC 10798, 48 h; in short: as §1
Acinetobacter baumannii [14] = test: Synergistic antibacterial activity against Acinetobacter baumannii ATCC 19606 infected in C57BL/6 mouse assessed as increase in survival rate at compound to doxycycline ratio of 35:1 administered ip as single dose measured for 5 days; format: functional; conditions: ATCC 19606 = CIP 70.34 = JCM 6841, ip, 120 h; in short: as §3
[15] = Solubility of the compound in water at 10 mg after 24 hrs by HPLC based shake flask method; format: physicochemical
[16] = Half life in Sprague-Dawley rat liver microsomes at 500 ng/ml by LC/MS analysis; format: ADME, microsome
In short: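 Pooled Sprague-Dawley rat liver microsomes at 1 mg/mL protein in 100 mM phosphate, pH 7.4. Compound at 500 ng/mL final; verapamil as positive control. Pre-equilibrated 5 min at 37 °C, then 1 mM NADPH added. Triplicate samples at 0, 5, 10, 20, 30, 45 and 60 min, quenched in 4 volumes of cold methanol, analysed by LC-MS.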

Acinetobacter baumannii [17] = test: Potentiation of doxycycline-induced antimicrobial activity against Acinetobacter baumannii ATCC 19606 at 0.78 ug/ml in presence of 0.025 ug/ml doxycycline by microdilution broth checkerboard method; format: functional, ATCC 19606 = CIP 70.34 = JCM 6841
In short: (§4)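 A. baumannii ATCC 19606 in a broth microdilution checkerboard with doxycycline, 96 concentration combinations. ΣFIC = C_A/MIC_A + C_B/MIC_B, taken for wells at the growth/no-growth interface; ΣFIC <0.5 counts as synergy.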

Acinetobacter baumannii [18] = test: Potentiation of doxycycline-induced antimicrobial activity against Acinetobacter baumannii ATCC 19606 at 1.56 ug/ml in presence of 0.05 ug/ml doxycycline by microdilution broth checkerboard method; format: functional, ATCC 19606 = CIP 70.34 = JCM 6841; in short: as §4
[19] = ATCC 19606 = CIP 70.34 = JCM 6841
[20] = ATCC 19606 = CIP 70.34 = JCM 6841, 48 h
[21] = Chlorocebus sabaeus, Vero, 72 h, read-out: IC50

Molecule	MBC (Acinetobacter baumannii [1]) [µg/mL]	MIC (Acinetobacter baumannii [2]; ATCC BAA 18002, 48 h) [µg/mL]	MIC (Acinetobacter baumannii [3]; [20]) [µg/mL]	MBC (Acinetobacter baumannii [4]) [µg/mL]	IC50 (Vero; [21]) [µg/mL]	also measured
COLISTIN [listing 1 of 2 here]	–	–	–	–	–	MBC99.9 (Acinetobacter baumannii [1]): 25 µg/mL; MIC (Acinetobacter baumannii [2]): > 12.5 µg/mL; MIC (Acinetobacter baumannii [3]; [19]): 3.13 µg/mL; MBC99.9 (Acinetobacter baumannii [4]; [19]): 6.25 µg/mL
NC[C@H]1O[C@H](O[C@H]2[C@H](O)[C@@H](O[C@H]3O[C@H](CO)[C@@H](O)[C@H](N)[C@H]3O)[C@H](N)C[C@@H]2N)[C@H](N)C[C@@H]1O [TOBRAMYCIN]	> 25	> 25	6.25 (≈ 13.4 µM)	12.5 (≈ 26.7 µM)	> 200	survival at 6 mg/kg (Acinetobacter baumannii [5]): 100%
C[C@H]1c2cccc(O)c2C(=O)C2=C(O)[C@]3(O)C(=O)C(C(N)=O)=C(O)[C@@H](N(C)C)[C@@H]3[C@@H](O)[C@@H]21.O [DOXYCYCLINE]	–	> 25	0.3	0.4	–	MIC (Klebsiella pneumoniae [6]): 0.25 µg/mL; MIC (Staphylococcus aureus [7]): 3.13 µg/mL; MBC (Staphylococcus aureus [8]): 12.5 µg/mL; MBC (Pseudomonas aeruginosa [9]): 25 µg/mL; MIC (Pseudomonas aeruginosa [10]): 12.5 µg/mL; MBC (Escherichia coli [11]): 6.25 µg/mL; MBC (Klebsiella pneumoniae [12]): 0.78 µg/mL; MIC (Escherichia coli [13]): 3.13 µg/mL; ED50 (Acinetobacter baumannii [14]): < 2 mg/kg
CCCCCCCCCCCCC/C=C/C(=O)N[C@H]1[C@H](O[C@H]2O[C@H](CO)[C@@H](O)[C@H](O)[C@H]2NC(C)=O)O[C@H](CC(O)[C@H]2O[C@@H](n3ccc(=O)[nH]c3=O)[C@H](O)[C@@H]2O)[C@H](O)[C@@H]1O (stereo partly drawn)	–	–	–	–	0.2 (≈ 0.237 µM)	–
C=C[C@]1(C)C[C@@H](OC(=O)CSC(C)(C)CNC(=O)[C@H](NC(=O)CN)C(C)C)[C@]2(C)[C@H](C)CC[C@]3(CC[C@@H](O)[C@H]32)[C@@H](C)[C@@H]1O	> 12.5	3.13 (≈ 5.02 µM)	3.13 (≈ 5.02 µM)	–	–	–
C=C[C@]1(C)C[C@@H](OC(=O)CSC(C)(C)CNC(=O)[C@H](NCCN)C(C)C)[C@]2(C)[C@H](C)CC[C@]3(CC[C@@H](O)[C@H]32)[C@@H](C)[C@@H]1O	> 12.5	3.15 (≈ 5.16 µM)	–	–	–	–
C=C[C@]1(C)C[C@@H](OC(=O)CSC(C)(C)CNC(=O)[C@H](N)C(C)C)[C@]2(C)[C@H](C)CC[C@]3(CCC(=O)[C@H]32)[C@@H](C)[C@@H]1O [VALNEMULIN]	25 (≈ 44.3 µM)	6.25 (≈ 11.1 µM)	3.13 (≈ 5.54 µM)	12.5 (≈ 22.1 µM)	14.9 (≈ 26.4 µM)	solubility [15]: Soluble; t1/2 [16]: 34.8 s; fractional inhibitory concentration index (FICI) (Acinetobacter baumannii [17]): 0.375; fractional inhibitory concentration index (FICI) (Acinetobacter baumannii [18]): 0.375
COLISTIN [listing 2 of 2 here]	–	–	–	–	–	IC50 (Vero; vero): > 200 µg/mL
